# Results taken from ChEMBL document CHEMBL3046583, “Design, synthesis, and insecticidal activity of novel pyrazole derivatives containing α-hydroxymethyl-N-benzyl carboxamide, α-chloromethyl-N-benzyl carboxamide, and 4,5-dihydrooxazole moieties” (2012).
# Columns and labels:
# Plutella xylostella [1] = assay: Stomach toxicity against Plutella xylostella (diamondback moth) assessed as larvicidal activity at 600 mg/kg by leaf dip method; format: functional
# Tetranychus cinnabarinus [2] = assay: Acaricidal activity against Tetranychus cinnabarinus (carmine spider mite) larvae at 600 mg/kg by leaf dip method; format: functional
# Plutella xylostella [3] = assay: Stomach toxicity against Plutella xylostella (diamondback moth) assessed as larvicidal activity at 200 mg/kg by leaf dip method; format: functional
# Tetranychus cinnabarinus [4] = assay: Acaricidal activity against Tetranychus cinnabarinus (carmine spider mite) adults at 200 mg/kg by leaf dip method; format: functional
# Tetranychus cinnabarinus [5] = assay: Acaricidal activity against Tetranychus cinnabarinus (carmine spider mite) adults at 600 mg/kg by leaf dip method; format: functional
# Helicoverpa armigera [6] = assay: Stomach toxicity against third-instars Helicoverpa armigera assessed as larvicidal activity at 55 mg/kg at 25 +/- 1 degC after 3 days; format: functional
# In short: (§1)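 Diet-incorporation assay on third-instar larvae. Samples dissolved in acetone to the desired final concentrations; 3 mL of test solution mixed evenly into about 27 g of prepared feed, then dispensed into 24-well plates. Run in triplicate at 25 ± 1 °C. Dead/alive scoring 3 days after treatment; mortality corrected by Abbott's formula on a 0–100 scale.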
# Tetranychus cinnabarinus [7] = assay: Acaricidal activity against Tetranychus cinnabarinus (carmine spider mite) larvae at 200 mg/kg by leaf dip method; format: functional
# Tetranychus cinnabarinus [8] = assay: Acaricidal activity against Tetranychus cinnabarinus (carmine spider mite) eggs at 200 mg/kg by leaf dip method; format: functional, Egg
# Aphis craccivora [9] = assay: Larvicidal activity against Aphis craccivora (cowpea aphid) at 600 mg/kg by leaf dip method; format: functional
# Tetranychus cinnabarinus [10] = assay: Acaricidal activity against Tetranychus cinnabarinus (carmine spider mite) eggs at 600 mg/kg by leaf dip method; format: functional, Egg
# Helicoverpa armigera [11] = assay: Stomach toxicity against third-instars Helicoverpa armigera assessed as larvicidal activity at 22 mg/kg at 25 +/- 1 degC after 3 days; format: functional; in short: as §1
# Aphis craccivora [12] = assay: Larvicidal activity against Aphis craccivora (cowpea aphid) at 200 mg/kg by leaf dip method; format: functional
# Culex pipiens pallens [13] = assay: Larvicidal activity against Culex pipiens pallens (mosquito) at 2 mg/kg; format: functional
# Helicoverpa armigera [14] = assay: Stomach toxicity against third-instars Helicoverpa armigera assessed as larvicidal activity at 110 mg/kg at 25 +/- 1 degC after 3 days; format: functional; in short: as §1
# Culex pipiens pallens [15] = assay: Larvicidal activity against Culex pipiens pallens (mosquito) at 5 mg/kg; format: functional
# Helicoverpa armigera [16] = assay: Stomach toxicity against third-instars Helicoverpa armigera assessed as larvicidal activity at 11 mg/kg at 25 +/- 1 degC after 3 days; format: functional; in short: as §1
# Culex pipiens pallens [17] = assay: Larvicidal activity against Culex pipiens pallens (mosquito) at 0.5 mg/kg; format: functional
# Culex pipiens pallens [18] = assay: Larvicidal activity against Culex pipiens pallens (mosquito) at 1 mg/kg; format: functional
# Helicoverpa armigera [19] = assay: Stomach toxicity against third-instars Helicoverpa armigera assessed as larvicidal activity at 5.5 mg/kg at 25 +/- 1 degC after 3 days; format: functional; in short: as §1
SMILES,Activity (Plutella xylostella [1]) [%],Activity (Tetranychus cinnabarinus [2]) [%],Activity (Plutella xylostella [3]) [%],Activity (Tetranychus cinnabarinus [4]) [%],Activity (Tetranychus cinnabarinus [5]) [%],Activity (Helicoverpa armigera [6]) [%],Activity (Tetranychus cinnabarinus [7]) [%],Activity (Tetranychus cinnabarinus [8]) [%],Activity (Aphis craccivora [9]) [%],Activity (Tetranychus cinnabarinus [10]) [%],Activity (Helicoverpa armigera [11]) [%],Activity (Aphis craccivora [12]) [%],Activity (Culex pipiens pallens [13]) [%],Activity (Helicoverpa armigera [14]) [%],Activity (Culex pipiens pallens [15]) [%],Activity (Helicoverpa armigera [16]) [%],Activity (Culex pipiens pallens [17]) [%],Activity (Culex pipiens pallens [18]) [%],Activity (Helicoverpa armigera [19]) [%]
CCc1cc(C2=NC(c3ccc(Oc4ccccc4)cc3)CO2)n(C)n1 (stereo not drawn),70,70,45,10,40,100,50,50,50,90,40,20,0,100,30,0,,,
CCCCCOc1ccc(C(CO)NC(=O)c2c(Cl)c(CC)nn2C)cc1 (stereo not drawn),90,20,30,0,15,100,0,20,100,30,30,95,0,100,20,0,,,
CCc1nn(C)c(C(=O)NC(CCl)c2ccc(C(C)(C)C)cc2)c1Cl (stereo not drawn),90,30,30,,0,100,0,30,100,34,100,100,100,100,100,20,0,40,0
CCc1cc(C(=O)NC(CO)c2ccc(C(C)(C)C)cc2)n(C)n1 (stereo not drawn),70,0,60,,0,100,,40,70,50,60,50,0,100,10,10,,,0
CCc1cc(C(=O)NC(CO)c2ccc(Oc3ccccc3)cc2)n(C)n1 (stereo not drawn),90,0,45,0,30,100,,0,95,20,30,70,0,100,30,0,,,
CCc1nn(C)c(C(=O)NC(CO)c2ccc(Cl)cc2)c1Cl (stereo not drawn),30,25,0,,0,100,0,0,100,10,40,95,0,100,30,0,,,
CCCCCOc1ccc(C2COC(c3cc(CC)nn3C)=N2)cc1 (stereo not drawn),30,30,0,0,20,100,0,40,75,50,30,20,0,100,30,0,,,
CCc1cc(C2=NC(c3ccc(Cl)cc3)CO2)n(C)n1 (stereo not drawn),60,40,15,0,20,100,20,80,100,100,70,90,0,100,10,40,,,0
CCCCCOc1ccc(C(CCl)NC(=O)c2cc(CC)nn2C)cc1 (stereo not drawn),15,70,0,,0,100,40,50,100,70,40,80,60,100,100,0,,0,
CCCCCOc1ccc(C(CCl)NC(=O)c2c(Cl)c(CC)nn2C)cc1 (stereo not drawn),90,30,45,,0,100,0,0,100,40,100,45,70,100,100,60,,0,10
CCCCCOc1ccc(C(CO)NC(=O)c2cc(CC)nn2C)cc1 (stereo not drawn),45,20,30,0,45,100,0,0,100,20,60,85,0,100,20,20,,,0
CCc1nn(C)c(C(=O)NC(CO)c2ccc(Oc3ccccc3)cc2)c1Cl (stereo not drawn),60,30,20,,0,100,0,0,100,15,70,50,100,100,100,40,0,40,0
CCc1cc(C(=O)NC(CCl)c2ccc(Cl)cc2)n(C)n1 (stereo not drawn),30,20,0,,0,100,0,0,30,30,20,0,0,100,10,0,,,
CCc1nn(C)c(C2=NC(c3ccc(Cl)cc3)CO2)c1Cl (stereo not drawn),0,20,,0,10,100,0,0,60,40,100,35,50,100,100,90,,0,60
CCc1cc(C(=O)NC(CO)c2ccc(Cl)cc2)n(C)n1 (stereo not drawn),100,25,60,0,25,100,0,,98,0,50,75,0,100,20,0,,,
CCc1nn(C)c(C(=O)NC(CO)c2ccc(C(C)(C)C)cc2)c1Cl (stereo not drawn),80,25,40,0,10,100,,0,100,40,40,80,0,100,20,0,,,
